Screens: PubChem, several laboratories
ADAM17 inh: inhibitors of human ADAM17 | inhibition, % at 6.95 µM | recombinant ADAM17, EDANS/DABCYL FRET peptide cleavage | AID 720648 | P78536 | actives 0.83% (n = 370,000);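 active = inhibition above the mean of compounds lying between control limits plus 3 SD, set per campaign, cut at about 8.5% in these data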;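 also: 0% = DMSO-only wells as the low control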
ADAM10 inh: inhibits human ADAM10 | O14672 | recombinant ADAM10, EDANS/DABCYL FRET peptide cleavage, 3 h | inhibition, % at 7 µM | actives 0.62% (n = 370,000);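 active = inhibition above a per-campaign cutoff equal to the mean of compounds falling between control-based bounds plus 3 SD, cut at about 20% in these data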;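 also: 0% = DMSO wells while the 100% control is not disclosed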
Target sequence (O14672 214-748 limits assumed): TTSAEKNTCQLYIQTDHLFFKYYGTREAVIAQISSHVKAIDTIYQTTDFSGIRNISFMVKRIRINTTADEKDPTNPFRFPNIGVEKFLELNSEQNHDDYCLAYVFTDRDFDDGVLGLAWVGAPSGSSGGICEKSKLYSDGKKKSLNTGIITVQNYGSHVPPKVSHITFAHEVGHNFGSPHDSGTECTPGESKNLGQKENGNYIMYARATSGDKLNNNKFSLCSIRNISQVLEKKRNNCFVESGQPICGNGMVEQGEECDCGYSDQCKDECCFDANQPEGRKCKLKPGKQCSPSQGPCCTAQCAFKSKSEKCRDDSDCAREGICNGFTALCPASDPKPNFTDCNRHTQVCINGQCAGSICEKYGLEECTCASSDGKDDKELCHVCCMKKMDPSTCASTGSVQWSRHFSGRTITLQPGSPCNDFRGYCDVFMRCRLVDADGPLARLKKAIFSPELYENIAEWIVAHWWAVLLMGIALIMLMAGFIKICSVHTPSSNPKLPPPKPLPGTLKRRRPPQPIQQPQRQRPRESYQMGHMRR
GRIN3A LBD mod: modulates the human NR3A ligand-binding domain. Tm shift relative to glycine control, % at 25 µM. actives 2.5% (n = 340,000). NR3A LBD differential scanning fluorimetry, Tm shift; 0% = protein alone, 100% = glycine-bound protein. AID 1259313;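 active = melting temperature shift of at least 10% of the positive control shift, at one fixed dose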
MPTP inh: blocks calcium-induced mitochondrial swelling | actives 1.4% (n = 360,000) | AID 602449 | isolated mouse mitochondria, Ca2+ swelling absorbance, 30 min | inhibition, % at 10 µM;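 active = inhibition of 50% or more, scaled per plate between neutral and stimulator controls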;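 also: 0% = DMSO wells given calcium and 100% = 1 mM EGTA wells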
SKN-1 inh: C. elegans SKN-1 inhibition; C. elegans VP596 Pgst-4::GFP/RFP ratio, acrylamide-induced, 24 h; inhibition, % at 21.8 µM; actives 0.49% (n = 360,000);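 active = interference check ratio from 0.5 to 1.5 plus GFP to RFP signal ratio inhibition reaching or exceeding a fixed threshold, cut at about 30% in these data, passing the limit was not always enough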
MT1-MMP act inh: MT1-MMP (human) activation inhibition | HT1080 RFP-PRO-GFP cells, GFP/RFP ratio fluorescence, overnight; percent of plate control window, DMSO zero | GFP/RFP ratio change, % at 20 µM | P50281 | actives 0.061% (n = 360,000);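 active = GFP/RFP ratio change of at least 30% with cell ATP level not reduced by more than half and red fluorescence within 50% of control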
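Test system: HT1080 cells expressing an RFP-PRO-GFP fluorescent reporter construct / Compound dosing: single-point 20 µM compound, 1% DMSO / Schedule: cells overnight before dosing, compound overnight, 37 °C, 5% CO2 / Evaluation: GFP/RFP fluorescence ratio / Control set: DMSO and RFP-L50D-GFP cell wells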
ADAM10 counter: counter-screen for ADAM17 exosite inhibitors: inhibitors of human ADAM10; recombinant ADAM10, EDANS/DABCYL FRET peptide cleavage, 3 h; shares compounds with ADAM17 inh; actives 47% (n = 2,900); inhibition, % at 6.95 µM;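 active = mean inhibition over the triplicate runs exceeds the activity threshold set in the earlier primary screen, cut at about 20% in these data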;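 also: 0% = DMSO wells and 100% = marimastat wells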
ADAM17 confirm: confirmation of inhibitors of human ADAM17; inhibition, % at 6.95 µM; AID 743257; shares compounds with ADAM17 inh; actives 65% (n = 2,900); recombinant ADAM17, EDANS/DABCYL QFRET peptide cleavage;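 active = mean inhibition across replicates above the hit cutoff set in the primary screen, cut at about 8.5% in these data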;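 also: 0% = DMSO wells and 100% = marimastat wells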
Active calls of the source: *; nt = not tested or not shown. In the library only some 4.7% were active in any assay of this set; here they are far more common.

SMILES | ADAM17 inh | ADAM10 inh | GRIN3A LBD mod | MPTP inh | SKN-1 inh | MT1-MMP act inh | ADAM10 counter | ADAM17 confirm
OC(COC(c1ccc(Cl)cc1)c1ccc(Cl)cc1)CN1CCN(c2ccccn2)CC1 (configuration not stated) | 9.1* | 15 | -8 | 2 | 3 | -1 | 22* | 13*
O=C(COC(=O)c1ccco1)Nc1ccc2c(c1)OCO2 | 9.6* | 2 | -1 | 1 | 7 | 4 | -10 | -6
O=C(OC(C(=O)Nc1cc(Cl)cc(Cl)c1)c1ccccc1)C1=COCCO1 (configuration not stated) | 9.8* | 14 | -17 | 25 | -3 | 0 | 31* | 15*
COc1cccc(NC(=O)CN(C)C(=O)c2ccccc2OCc2c(C)noc2C)c1 | -8 | -7 | 2 | 0 | 1 | 2 | nt | nt
CC(c1cccs1)N(Cc1ccco1)C(=O)Nc1ccc(Cl)c(Cl)c1 (configuration not stated) | 8.6* | 10 | 2 | 29 | 5 | -14 | -1 | 6
Cc1ccc(CNC(=O)COC(=O)CSc2cc(C)c(Br)cc2C)cc1 | 4 | -2 | -10 | -3 | 8 | 1 | nt | nt
CC(=O)Nc1ccc(S(=O)(=O)NCC(=O)OCC(=O)NC(=O)C2CCCCC2)cc1 | -2 | -4 | -4 | 0 | 2 | 6 | nt | nt
O=C1C2ON(c3ccc(Br)cc3)C(c3cccnc3)C2C(=O)N1C1CCCCC1 (configuration not stated) | -2 | 0 | -21 | 0 | 13 | 3 | nt | nt
CCOc1ccc(N(CC(=O)NCCSc2ccccn2)S(C)(=O)=O)cc1 | 10* | 6 | 2 | -5 | 3 | 2 | -3 | 1
O=C(CSc1nnc(COc2ccc(Cl)cc2)n1Cc1ccco1)Nc1cccc2ccccc12 | 9.3* | 16 | nt | nt | nt | nt | 36* | 18*
CN(C(=O)COc1ccc2c(-c3ccccc3)cc(=O)oc2c1)C1CCS(=O)(=O)C1 (configuration not stated) | -7 | -12 | 1 | -1 | -9 | 1 | nt | nt
O=S(=O)(c1ccccc1)N1CCN=C1SCc1cccc(Cl)c1 | 9.3* | 15 | 0 | 1 | 15 | -2 | 7 | 9.7*
CCOC(=O)N1CCN(C(=O)c2ccc(N(Cc3ccc(C)cc3)S(C)(=O)=O)cc2)CC1 | 9.0* | 7 | 4 | 4 | -3 | -2 | -2 | 0
O=C(COc1ccccc1Br)NCCc1nc2ccccc2[nH]1 | 8.9* | 7 | -1 | 0 | 4 | 3 | 12 | 2
CCC(=O)Nc1ccc(-c2nnc(SCc3ccc(C(=O)Nc4nccs4)cc3)n2CC)cc1 | -1 | 8 | -1 | -3 | 14 | 1 | nt | nt
CC(C)(C)OC(=O)CNC(=O)c1[nH]cnc1C(=O)Nc1ccc(CNC(=O)OC(C)(C)C)cc1 | 12* | 16 | -15 | 1 | 0 | -11 | 30* | 16*
CC(=O)Nc1ccc(Sc2ncnc3scc(-c4ccccc4)c23)cc1 | 10* | 7 | -11 | 0 | -3 | -7 | 14 | 10.0*
Cc1c(C(=O)Nc2ccc(F)cc2)oc2ccc(S(=O)(=O)N3CCC4(CC3)OCCO4)cc12 | 3 | 4 | -2 | -4 | 21 | -3 | nt | nt
COc1ccc(NC(=O)CSc2nc(O)cc(=O)n2-c2ccccc2)cc1 | 8 | 8 | -1 | 0 | -8 | -3 | nt | nt
NC(=O)/C(=C/c1ccco1)NC(=O)c1ccc(Br)o1 | -3 | -5 | 3 | 0 | 19 | 2 | nt | nt
Cc1ccc(NC(=O)c2cc([N+](=O)[O-])ccc2NCc2cccnc2)cc1 | 9.2* | 12 | -2 | 3 | -4 | -7 | 15 | 9
Cc1cccc(NC(=O)c2ccc(COc3ccccc3)o2)n1 | -5 | -3 | 1 | 1 | 0 | 0 | nt | nt
O=C(c1ccccc1)n1ccn(-c2ccccc2)c1=S | 0 | 0 | 0 | 2 | -7 | -3 | nt | nt
CCCCC[C@@H](C)N1C[C@@H](COCc2ccccc2)Oc2cc(N3CCC[C@H]3CO)ccc2S1(=O)=O | 9.9* | 18 | nt | 1 | -7 | -5 | 23* | 15*
CCN(c1cccc(C(F)(F)F)c1)S(=O)(=O)c1ccc2c(c1)CCN2C(C)=O | 8.7* | 11 | 0 | 2 | -12 | -11 | 20* | 11*
SMILES | ADAM17 inh | ADAM10 inh | GRIN3A LBD mod | MPTP inh | SKN-1 inh | MT1-MMP act inh | ADAM10 counter | ADAM17 confirm
O=C(Nc1ccccc1C(=O)NCc1cccnc1)c1ccccc1Cl | 4 | -7 | -3 | 1 | 19 | 0 | nt | nt
Cc1cc(NC(=O)CSc2nc3ccccc3cc2C#N)no1 | -1 | -2 | -2 | -1 | -4 | -36 | nt | nt
CC(C)(C)OC(=O)NCCOC(=O)c1[nH]cnc1C(=O)NCc1ccccc1 | 11* | 11 | -1 | -1 | 5 | 8 | 6 | 2
Cc1nc(C)c(-c2nnc(-c3ccc(C(C)(C)C)cc3)o2)cc1C(=O)NN | 10* | 13 | -3 | 7 | 5 | -11 | 2 | 5
O=C(CSc1nc2ccccc2c(=O)n1-c1ccccc1)N/N=C/C=C/c1ccccc1[N+](=O)[O-] | 1 | -4 | -1 | 0 | -7 | 1 | nt | nt
COc1ccc(N2CCN(c3oc(COc4ccccc4Cl)nc3C#N)CC2)cc1 | -1 | 4 | 0 | 4 | -1 | 3 | nt | nt
N#Cc1c(-c2ccccc2)c(-c2ccccc2)nn(CC(=O)NNC(=O)Nc2ccccc2)c1=O | -2 | -24 | -1 | 1 | 4 | 8 | nt | nt
CCCCOC(=O)C1=C(C)Nc2nnnn2C1c1ccccc1Cl (configuration not stated) | 9.6* | 14 | -7 | 4 | 3 | -3 | 16 | 8
COc1ccc(CC(=O)NCC(=O)N/N=C/c2c[nH]c3ccccc23)cc1 | -1 | -2 | 1 | 1 | 8 | -4 | nt | nt
NC(=O)C(c1ccccc1)C1CCCCC1 (configuration not stated) | 2 | 1 | -3 | 0 | -13 | -8 | nt | nt
